Tests used:
[1] = target: T1, Inhibitor of nuclear factor kappa-B kinase subunit beta (Homo sapiens, UniProt O14920); assay: Inhibition of human IKKbeta using ERLLDDRHDSGLDSMKDEE as substrate after 60 mins in presence of ATP by ADP-Glo kinase assay
T1 sequence (O14920 whole entry): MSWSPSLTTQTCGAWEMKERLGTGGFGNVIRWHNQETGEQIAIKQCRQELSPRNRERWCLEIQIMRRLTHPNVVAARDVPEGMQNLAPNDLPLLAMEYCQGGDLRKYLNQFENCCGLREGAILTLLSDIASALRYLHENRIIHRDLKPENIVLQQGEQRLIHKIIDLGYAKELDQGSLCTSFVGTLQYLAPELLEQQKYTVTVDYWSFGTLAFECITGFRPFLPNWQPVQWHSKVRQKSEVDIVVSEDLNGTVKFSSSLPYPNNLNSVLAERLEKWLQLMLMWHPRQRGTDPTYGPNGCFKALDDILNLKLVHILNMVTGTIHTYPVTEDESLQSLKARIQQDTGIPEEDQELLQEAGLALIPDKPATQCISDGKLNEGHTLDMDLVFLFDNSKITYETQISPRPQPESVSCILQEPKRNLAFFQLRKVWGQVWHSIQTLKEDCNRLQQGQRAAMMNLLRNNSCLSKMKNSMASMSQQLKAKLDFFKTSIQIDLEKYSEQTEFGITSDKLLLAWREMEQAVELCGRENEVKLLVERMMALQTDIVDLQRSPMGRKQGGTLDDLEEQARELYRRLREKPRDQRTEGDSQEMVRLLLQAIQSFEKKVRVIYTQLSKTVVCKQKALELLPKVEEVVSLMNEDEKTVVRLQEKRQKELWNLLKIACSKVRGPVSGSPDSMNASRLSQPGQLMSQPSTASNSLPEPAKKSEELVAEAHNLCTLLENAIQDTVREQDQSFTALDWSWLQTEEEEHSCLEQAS

[2] = target: T2, Inhibitor of nuclear factor kappa-B kinase subunit alpha (Homo sapiens) (UniProt O15111); assay: Inhibition of human IKKalpha at 100 uM using ERLLDDRHDSGLDSMKDEE as substrate after 60 mins in presence of ATP by ADP-Glo kinase assay relative to control
T2 sequence (whole entry): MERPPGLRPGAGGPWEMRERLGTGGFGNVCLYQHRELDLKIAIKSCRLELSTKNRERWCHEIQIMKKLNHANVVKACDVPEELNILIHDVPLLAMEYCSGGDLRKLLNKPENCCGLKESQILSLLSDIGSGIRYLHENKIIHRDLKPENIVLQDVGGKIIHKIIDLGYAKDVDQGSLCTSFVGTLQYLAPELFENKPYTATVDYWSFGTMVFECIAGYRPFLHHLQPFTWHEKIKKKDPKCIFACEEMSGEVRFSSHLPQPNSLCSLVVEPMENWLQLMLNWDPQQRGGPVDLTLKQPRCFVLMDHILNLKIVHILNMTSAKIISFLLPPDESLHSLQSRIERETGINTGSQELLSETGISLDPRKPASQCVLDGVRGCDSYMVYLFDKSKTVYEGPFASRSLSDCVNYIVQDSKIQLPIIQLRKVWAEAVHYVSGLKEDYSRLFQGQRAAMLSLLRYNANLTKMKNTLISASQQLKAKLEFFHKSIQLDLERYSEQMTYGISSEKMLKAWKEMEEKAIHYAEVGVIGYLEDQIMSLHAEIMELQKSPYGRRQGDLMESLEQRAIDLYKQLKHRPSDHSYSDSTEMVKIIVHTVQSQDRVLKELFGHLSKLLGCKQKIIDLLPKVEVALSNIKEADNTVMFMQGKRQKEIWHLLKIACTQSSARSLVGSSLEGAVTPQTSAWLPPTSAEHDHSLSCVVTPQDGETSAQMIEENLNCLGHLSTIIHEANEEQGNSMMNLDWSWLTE

[3] = target: T3, Inhibitor of nuclear factor kappa-B kinase subunit alpha (Homo sapiens, UniProt O15111); assay: Inhibition of human IKKalpha using ERLLDDRHDSGLDSMKDEE as substrate after 60 mins in presence of ATP by ADP-Glo kinase assay
T3 sequence (O15111 whole entry): T2 sequence (whole entry)

[4] = target: T4, Mitogen-activated protein kinase kinase kinase 14 (Homo sapiens, UniProt Q99558); assay: Inhibition of human NIK at 100 uM using AKDVDQGSLCTSFVGTLQY as substrate after 60 mins in presence of ATP by ADP-Glo kinase assay relative to control
Target sequence in this assay (Q99558 whole entry, looked up): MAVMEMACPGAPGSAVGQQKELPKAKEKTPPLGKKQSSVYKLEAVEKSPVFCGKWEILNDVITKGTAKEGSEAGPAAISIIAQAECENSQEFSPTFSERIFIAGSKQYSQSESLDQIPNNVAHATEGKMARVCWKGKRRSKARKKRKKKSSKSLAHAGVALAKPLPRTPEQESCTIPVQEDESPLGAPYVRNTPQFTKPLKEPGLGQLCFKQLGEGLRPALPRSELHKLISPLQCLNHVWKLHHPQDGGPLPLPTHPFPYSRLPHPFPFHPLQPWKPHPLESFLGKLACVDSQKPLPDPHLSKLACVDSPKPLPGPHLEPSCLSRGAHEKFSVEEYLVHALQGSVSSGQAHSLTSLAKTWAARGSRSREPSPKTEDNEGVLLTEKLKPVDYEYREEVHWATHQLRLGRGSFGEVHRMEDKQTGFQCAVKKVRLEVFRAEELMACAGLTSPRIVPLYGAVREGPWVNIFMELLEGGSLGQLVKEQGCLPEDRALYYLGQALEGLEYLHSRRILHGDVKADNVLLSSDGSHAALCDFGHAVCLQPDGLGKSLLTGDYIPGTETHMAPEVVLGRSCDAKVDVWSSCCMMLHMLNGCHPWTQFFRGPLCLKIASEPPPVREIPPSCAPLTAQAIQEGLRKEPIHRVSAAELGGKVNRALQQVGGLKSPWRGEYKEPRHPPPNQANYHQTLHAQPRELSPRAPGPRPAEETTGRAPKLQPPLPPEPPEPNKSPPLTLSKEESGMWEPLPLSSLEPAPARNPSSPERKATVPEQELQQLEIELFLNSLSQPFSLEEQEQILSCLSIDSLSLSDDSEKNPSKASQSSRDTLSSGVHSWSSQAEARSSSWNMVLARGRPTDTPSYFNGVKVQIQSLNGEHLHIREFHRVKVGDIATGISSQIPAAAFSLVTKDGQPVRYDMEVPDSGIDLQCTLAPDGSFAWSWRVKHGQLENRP

[5] = target: T4, Mitogen-activated protein kinase kinase kinase 14; assay: Inhibition of human NIK using AKDVDQGSLCTSFVGTLQY as substrate after 60 mins in presence of ATP by ADP-Glo kinase assay
Target sequence in this assay (Q99558 whole entry): as the sequence (Q99558 whole entry, looked up) above

[6] = target: T5, Inhibitor of nuclear factor kappa-B kinase subunit epsilon (Homo sapiens, UniProt Q14164); assay: Inhibition of human IKKepsilon using ERLLDDRHDSGLDSMKDEE as substrate after 60 mins in presence of ATP by ADP-Glo kinase assay
T5 sequence (Q14164 whole entry): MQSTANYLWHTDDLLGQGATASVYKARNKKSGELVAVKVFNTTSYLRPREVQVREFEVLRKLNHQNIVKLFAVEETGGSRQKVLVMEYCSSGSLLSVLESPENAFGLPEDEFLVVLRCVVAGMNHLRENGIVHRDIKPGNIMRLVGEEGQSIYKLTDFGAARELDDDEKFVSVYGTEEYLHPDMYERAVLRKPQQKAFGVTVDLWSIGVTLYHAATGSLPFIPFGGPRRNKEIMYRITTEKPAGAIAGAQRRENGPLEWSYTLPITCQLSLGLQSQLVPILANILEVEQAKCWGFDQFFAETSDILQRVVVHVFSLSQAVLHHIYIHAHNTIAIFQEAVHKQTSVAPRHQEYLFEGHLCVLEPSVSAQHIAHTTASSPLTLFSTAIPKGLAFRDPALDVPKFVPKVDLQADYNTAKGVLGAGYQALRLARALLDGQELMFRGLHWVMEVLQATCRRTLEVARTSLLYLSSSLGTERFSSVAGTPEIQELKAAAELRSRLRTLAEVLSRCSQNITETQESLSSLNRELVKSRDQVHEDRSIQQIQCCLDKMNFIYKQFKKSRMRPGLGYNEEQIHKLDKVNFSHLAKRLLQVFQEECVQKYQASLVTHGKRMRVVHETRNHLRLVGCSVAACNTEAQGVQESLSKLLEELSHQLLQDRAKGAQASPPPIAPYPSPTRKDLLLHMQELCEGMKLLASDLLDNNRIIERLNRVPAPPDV

Jurkat = assay: Inhibition of TNFalpha-activated canonical NF-kB signaling pathway in human Jurkat cells assessed as residual activity at 1 uM after 6 hrs by luciferase reporter gene assay relative to control; assay type: cell-based
Summary of the method: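 Jurkat cells nucleofected with 3 µg of NF-κB-RE firefly luciferase and TK-Renilla plasmids (10:1), then cultured 24 h at 37 °C. Compound added for a further 6 h, with TNFα in the last 20 min. Firefly luminescence normalized to Renilla and expressed as % of DMSO+TNFα control; mean ± SD of three experiments.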

SMILES	IC50 [1] [µM]	inhibition [2] [%]	IC50 [3] [µM]	inhibition [4] [%]	IC50 [5] [µM]	IC50 [6] [µM]	Activity (Jurkat) [%]
O=C(Nc1cc(C(F)(F)F)cc(C(F)(F)F)c1)c1nsnc1O	> 100	25.2	> 100	4.34	> 100	> 100	15.9
O=C(Nc1cc(C(F)(F)F)cc(C(F)(F)F)c1)c1cc(Cl)ccc1O [IMD-0354]	> 100	3.45	> 100	13.8	> 100	> 100	23.5
